According to ChEMBL document CHEMBL4613220, “Identification of small molecule inhibitors of human COQ7” (Bioorg Med Chem, 2020):
Where “and” joins values, the source holds several entries; their conditions need not be identical. Equal entries are not always repeated. Calls of active or inactive are those of the source. No cut-off for these calls is given here.

Key:
[1] = target: T1, 5-demethoxyubiquinone hydroxylase, mitochondrial (Homo sapiens) (UniProt Q99807); experiment: Inhibition of COQ7 in human HeLa cells assessed as DMQ10 level per well at 10 uM after 2 days by HPLC analysis relative to control; type: cell-based; parameters: scale not given: the % may be the effect or the level left
T1 sequence (whole entry): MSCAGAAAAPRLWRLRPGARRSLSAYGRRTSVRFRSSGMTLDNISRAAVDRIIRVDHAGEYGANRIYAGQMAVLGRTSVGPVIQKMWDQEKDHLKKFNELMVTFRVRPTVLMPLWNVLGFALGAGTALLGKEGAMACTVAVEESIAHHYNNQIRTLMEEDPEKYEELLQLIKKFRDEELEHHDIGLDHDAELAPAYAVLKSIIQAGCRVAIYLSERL
Procedure, shortened: (§1)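 HeLa cells cultured overnight, then exposed 48 hr to compound (single 30 µM screen, 10 µM, or graded doses); 0.5-1.0% DMSO controls. Quinones extracted with ethanol/n-hexane after K3Fe(CN)6 oxidation and UQ9 internal standard, then resolved by C18 HPLC with UV at 275 nm. DMQ10 and UQ10 reported as ng/well and DMQ10 as % of total quinone; mean of duplicates.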

[2] = target: T1, 5-demethoxyubiquinone hydroxylase, mitochondrial (Homo sapiens); experiment: Inhibition of COQ7 in human HeLa cells assessed as DMQ10 level per well at 10 uM after 2 days by HPLC analysis; type: cell-based; procedure, shortened: as §1
[3] = target: T1, 5-demethoxyubiquinone hydroxylase, mitochondrial (Homo sapiens); experiment: Inhibition of COQ7 in human HeLa cells assessed as UQ10 level per well at 10 uM after 2 days by HPLC analysis; type: cell-based; procedure, shortened: as §1
[4] = (§2) Cytotoxicity against human WI38 cells assessed as growth inhibition after 4 days by cell-titer-Glo assay; type: cell-based, WI-38; details: WI-38 cells
Procedure, shortened: (§3)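 WI-38 normal fibroblasts grown in DMEM + 10% FBS at 37 °C, 5% CO2. Pre-cultured 24 hr, then exposed to compound at 0-30 µM for 4 days. Viability read by CellTiter-Glo 2.0; GI50 by linear interpolation of concentration-response curves, mean of triplicates.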

[5] = target: T1, 5-demethoxyubiquinone hydroxylase, mitochondrial (Homo sapiens); experiment: Inhibition of COQ7 in human PANC1 cells assessed as DMQ10 accumulation at 10 uM after 1 day by HPLC analysis relative to control; type: cell-based; parameters: scale not given: the % may be the effect or the level left; details: PANC-1
Procedure, shortened: (§4)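 Cells (2 or 4 x 10^5/well) cultured overnight, then exposed 24 hr to compound at 10 µM; DMSO controls. Cells suspended in PBS with 5% K3Fe(CN)6, 0.12 µg UQ9 added as internal standard, quinones extracted in ethanol/n-hexane (2:5). Reverse-phase C18 HPLC, isocratic diisopropyl ether/methanol (1:9), 30 °C, UV 275 nm; DMQ10 at 10.2 min. DMQ10 reported as ng/well and % of total quinone; duplicate wells.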

[6] = target: T1, 5-demethoxyubiquinone hydroxylase, mitochondrial (Homo sapiens); experiment: Inhibition of COQ7 in human PC3 cells assessed as DMQ10 accumulation at 10 uM after 1 day by HPLC analysis relative to control; type: cell-based; parameters: scale not given: the % may be the effect or the level left; details: PC-3; procedure, shortened: as §4
[7] = target: T1, 5-demethoxyubiquinone hydroxylase, mitochondrial (Homo sapiens); experiment: Inhibition of COQ7 in human HeLa cells assessed as DMQ10 accumulation at 5 uM after 2 days by HPLC analysis; type: cell-based; procedure, shortened: as §1
[8] = target: T1, 5-demethoxyubiquinone hydroxylase, mitochondrial (Homo sapiens); experiment: Inhibition of COQ7 in human BxPC3 cells assessed as DMQ10 accumulation at 10 uM after 1 day by HPLC analysis relative to control; type: cell-based; parameters: scale not given: the % may be the effect or the level left; details: BXPC-3; procedure, shortened: as §4
[9] = target: T1, 5-demethoxyubiquinone hydroxylase, mitochondrial (Homo sapiens); experiment: Inhibition of COQ7 in human HeLa cells assessed as DMQ10 accumulation at 20 uM after 2 days by HPLC analysis; type: cell-based; procedure, shortened: as §1
[10] = target: T1, 5-demethoxyubiquinone hydroxylase, mitochondrial (Homo sapiens); experiment: Inhibition of COQ7 in human C3A cells assessed as DMQ10 accumulation at 10 uM after 1 day by HPLC analysis relative to control; type: cell-based; parameters: scale not given: the % may be the effect or the level left; procedure, shortened: as §4
[11] = target: T1, 5-demethoxyubiquinone hydroxylase, mitochondrial (Homo sapiens); experiment: Inhibition of COQ7 in human HeLa cells assessed as DMQ10 accumulation at 10 uM after 1 day by HPLC analysis relative to control; type: cell-based; parameters: scale not given: the % may be the effect or the level left; procedure, shortened: as §4
HeLa = experiment: Growth inhibition of human HeLa cells assessed as growth inhibition after 3 days by cell-titer-Glo assay; type: functional; details: 72 h
Procedure, shortened: (§5)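 Cells pre-cultured 24 hr, then exposed to a range of compound concentrations for a further 3 days. Viable cells counted by CellTiter-Glo 2.0 luminescence; GI50 obtained by linear interpolation of concentration-response curves, mean of triplicates. Medium: DMEM + 10% FBS for HeLa and PANC-1, EMEM for C3A, F-12K for PC-3; 37 °C, 5% CO2.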

C3A [12] = experiment: Growth inhibition of human C3A cells assessed as growth inhibition after 3 days by cell-titer-Glo assay; type: functional; details: 72 h; procedure, shortened: as §5
[13] = target: T1, 5-demethoxyubiquinone hydroxylase, mitochondrial (Homo sapiens); experiment: Inhibition of COQ7 in human PC3 cells assessed as DMQ10 accumulation at 10 uM after 24 hrs by HPLC analysis relative to control; type: cell-based; parameters: scale not given: the % may be the effect or the level left; details: PC-3; procedure, shortened: as §4
PC-3 = experiment: Cytotoxicity against human PC3 cells assessed as growth inhibition after 3 days by cell-titer-Glo assay; type: functional; details: PC-3, 72 h; procedure, shortened: as §5
[14] = target: T1, 5-demethoxyubiquinone hydroxylase, mitochondrial (Homo sapiens); experiment: Inhibition of COQ7 in human PANC1 cells assessed as DMQ10 accumulation at 10 uM after 24 hrs by HPLC analysis relative to control; type: cell-based; parameters: scale not given: the % may be the effect or the level left; details: PANC-1; procedure, shortened: as §4
PANC-1 = experiment: Growth inhibition of human PANC1 cells after 3 days by cell-titer-Glo assay; type: functional; details: PANC-1, 72 h; procedure, shortened: as §5
C3A [15] = experiment: Growth inhibition of human C3A cells after 3 days in presence of 10 mM 2-DG by cell-titer-Glo assay; type: functional; details: 72 h
Procedure, shortened: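 C3A cells in EMEM + 10% FBS with 10 mM 2-deoxyglucose in the medium to block glycolysis. Pre-cultured 24 hr, then exposed to graded compound concentrations for 3 further days. Viable cells quantified by CellTiter-Glo 2.0; GI50 by linear interpolation, mean of triplicates.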

WI-38 = experiment: as §2; type: cell-based; details: wi-38, 96 h, 96 h; procedure, shortened: as §3
C3A [16] = experiment: Antiproliferative activity against human C3A cells at 10 uM assessed as increase in cell death incubated for 24 hrs and measured after 3 days
[17] = target: T1, 5-demethoxyubiquinone hydroxylase, mitochondrial (Homo sapiens); experiment: Inhibition of COQ7 in human HeLa cells assessed as DMQ10 accumulation at 10 uM after 2 days by HPLC analysis relative to control; type: cell-based; parameters: scale not given: the % may be the effect or the level left; procedure, shortened: as §1
[18] = target: T1, 5-demethoxyubiquinone hydroxylase, mitochondrial (Homo sapiens); experiment: Inhibition of COQ7 in human HeLa cells assessed as DMQ10 accumulation at 30 uM after 2 days by HPLC analysis relative to control; type: cell-based; parameters: scale not given: the % may be the effect or the level left; procedure, shortened: as §1
[19] = target: T1, 5-demethoxyubiquinone hydroxylase, mitochondrial (Homo sapiens); experiment: Inhibition of COQ7 in human C3A cells assessed as DMQ10 level per well at 10 uM after 1 day by HPLC analysis (reference value: 7.4 ng); type: cell-based; procedure, shortened: as §4
[20] = target: T1, 5-demethoxyubiquinone hydroxylase, mitochondrial (Homo sapiens); experiment: Inhibition of COQ7 in human HeLa cells assessed as DMQ10 level per well at 10 uM after 1 day by HPLC analysis (reference value: 6.8 ng); type: cell-based; procedure, shortened: as §4

| SMILES | Activity [1] | Activity [2] | Activity [3] | GI50 at 96 h [4] | further results |
| --- | --- | --- | --- | --- | --- |
| Clc1cc(-c2ccccc2)nn1-c1ccccn1 | 0% | 0 ng | 35.7 ng | > 30 µM |  |
| Nc1ccc(-n2nc(-c3ccccc3)cc2O)nc1 | 10% | 2.6 ng | 23.4 ng | > 30 µM |  |
| Oc1cc(-c2ccccc2)nn1-c1ccccc1 | 0% | 0 ng | 28.5 ng | > 30 µM |  |
| Oc1cc(-c2ccccc2)nn1-c1cc(Cl)ccn1 | 0% | 0 ng | 22.7 ng | > 30 µM |  |
| Oc1cc(-c2ccccc2)nn1-c1ncccc1Cl | 0% | 0 ng | 20.7 ng | > 30 µM |  |
| Oc1cc(CC2CCCCC2)nn1-c1ccccn1 | 42.9% | 6.6 ng | 8.8 ng | 17.5 µM |  |
| Oc1cc(CCc2ccccc2)nn1-c1ccccn1 | 51.4% | 9.3 ng | 8.8 ng | 9.6 µM |  |
| Oc1cc(C2CCCC2)nn1-c1ccccn1 | 32.4% | 5.8 ng | 12.1 ng | 12.7 µM |  |
| CS(=O)(=O)c1ccc(-n2nc(-c3ccccc3)cc2O)nc1 | 11% | 2.2 ng | 17.8 ng | > 30 µM |  |
| Oc1c(I)cc(Cl)c2cccnc12 |  |  |  |  | Activity [5]: < 5%; Activity [6]: < 5%; Activity [7]: Active; Activity [8]: < 5%; Activity [9]: inactive; Activity [10]: > 20%; Activity [11]: > 20% |
| Cc1ccc(-n2nc(-c3ccccc3)cc2O)nc1 | 32.2% | 7.3 ng | 15.4 ng |  | GI50 (HeLa): > 12 µM; GI50 (C3A [12]): 18.5 µM; Activity [13]: 14%; GI50 (PC-3): > 12 µM; Activity [14]: 8.7%; GI50 (PANC-1): > 12 µM; GI50 (C3A [15]): 20.2 µM; GI50 (WI-38): 26.3 µM and > 12 µM; Activity (C3A [16]): inactive |
| Oc1cc(C2CCCCC2)nn1-c1ccccn1 | 20.7% | 5.5 ng | 5.9 ng | 9.1 µM |  |
| Oc1cc(-c2ccccc2)nn1-c1ccc(F)cn1 | 10.8% | 1.8 ng | 14.8 ng | 28.9 µM |  |
| COc1ccc(-n2nc(-c3ccccc3)cc2O)nc1 | 0% | 0 ng | 6.7 ng | 25.4 µM |  |
| Oc1cc(C2CCC2)nn1-c1ccccn1 | 0% | 0 ng | 24.4 ng | 25 µM |  |
| Oc1cc(-c2ccccc2)nn1-c1ccc(C(F)(F)F)cn1 | 49.5% | 9.2 ng | 9.4 ng | 9.4 µM |  |
| Oc1cc(-c2ccccc2)nn1-c1ccncc1 | 0% | 0 ng | 33.7 ng | > 30 µM |  |
| Oc1cc(-c2ccccc2)nn1-c1ccccn1 | 7.1% | 1.3 ng | 17.1 ng | 20.8 µM | Activity [17]: 19.3%; Activity [18]: > 30% |
| Oc1cc(-c2ccccc2)nn1-c1cccnc1 | 0% | 0 ng | 23.7 ng | > 30 µM |  |
| Oc1cc(-c2ccccc2)nn1-c1ccc(Cl)cn1 | 52% | 13.2 ng | 12.2 ng | 19 µM | GI50 (HeLa): > 12 µM; GI50 (C3A [12]): 9 µM; Activity [13]: 27.6%; GI50 (PC-3): > 12 µM; Activity [14]: 11.4%; GI50 (PANC-1): > 12 µM; GI50 (C3A [15]): 6.1 µM; GI50 (WI-38): 19 µM; Activity (C3A [16]): inactive; Activity [19]: 7.8 ng; Activity [20]: 7.9 ng |
